Source: PubChem
SENP1 inh – human SENP1 catalytic domain inhibitors, primary screen, biochemical, FRET, uHTS | recombinant SENP1 catalytic domain, CyPet-SUMO1-YPet FRET cleavage | inhibition, % at 10 µM | 360,000 tested, 0.21% active;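 active = inhibition at least 30% at 10 µM, raw YFP signal under a set limit, fluorescence ratio 0.5 to 1.5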;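 note: 0% = enzyme with DMSO and 100% = no enzyme wells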
Target sequence (Q9P0U3 419-644 limits assumed): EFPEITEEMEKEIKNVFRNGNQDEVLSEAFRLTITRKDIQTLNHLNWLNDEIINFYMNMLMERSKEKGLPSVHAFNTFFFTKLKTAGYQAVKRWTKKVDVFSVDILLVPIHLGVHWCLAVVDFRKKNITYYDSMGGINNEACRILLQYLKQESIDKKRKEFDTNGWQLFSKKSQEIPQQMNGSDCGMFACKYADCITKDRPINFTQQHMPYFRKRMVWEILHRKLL
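Test system: hSENP1 catalytic domain, recombinant; Amount: 20 pM final SENP1 enzyme; Medium: Tris pH 8 buffer plus EDTA, NaCl, BME, BSA, NP40, catalase; Schedule: 50 min enzyme reaction, room temperature, light-protected; Technique: FRET fluorescence in CFP and YFP emission channels; Controls: no-enzyme wells low, DMSO-plus-enzyme wells high control.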
NadD block – inhibitors of S. aureus NadD, primary screen, biochemical, colorimetric, uHTS | purified NadD enzyme, colorimetric absorbance read-out | inhibition, % at 20 µM | 360,000 tested, 0.78% active | AID 602399, 2012; in the data active = inhibition above about 26%
UCH37 DUB inh – inhibitors of human UCH37 deubiquitinase, primary screen, biochemical, Ub-AMC cleavage, fluorescence; Ubiquitin carboxyl-terminal hydrolase isozyme L5 (Homo sapiens), Q9Y5K5; purified proteasome/UCH37; inhibition, % (concentration not given with the values); 330,000 tested, 0.33% active;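 active = mean inhibition over replicate wells above about 20%, limit read from the data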;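 note: 0% = compound-free wells with enzyme and 100% = wells lacking proteasome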
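Reagent: Ub-AMC substrate; assay system: Proteasome-associated human UCH37 deubiquitinase; controls: no-proteasome and no-compound wells; read-out: % inhibition of Ub-AMC cleavage fluorescence; timing: 30 min preincubation with enzyme, 25 min cleavage at room temperature; signal: AMC fluorescence from Ub-AMC cleavage, excitation 355 nm, emission 460 nm; buffer or medium: Tris-HCl pH 7.4 plus ovalbumin, ATP-MgCl2, DTT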
ATG4B inh – ATG4B protease inhibitors, primary screen, biochemical, fluorescence, uHTS; Cysteine protease ATG4B (Homo sapiens), Q9Y4P1; ATG4B cleavage of LC3-PLA2, NBD-HPC fluorescence, 1 h; inhibition, % at 8.33 µM; 340,000 tested, 0.51% active; AID 504462, 2011; in the data active = inhibition above about 40%
Target sequence (Q9Y4P1 whole entry, looked up): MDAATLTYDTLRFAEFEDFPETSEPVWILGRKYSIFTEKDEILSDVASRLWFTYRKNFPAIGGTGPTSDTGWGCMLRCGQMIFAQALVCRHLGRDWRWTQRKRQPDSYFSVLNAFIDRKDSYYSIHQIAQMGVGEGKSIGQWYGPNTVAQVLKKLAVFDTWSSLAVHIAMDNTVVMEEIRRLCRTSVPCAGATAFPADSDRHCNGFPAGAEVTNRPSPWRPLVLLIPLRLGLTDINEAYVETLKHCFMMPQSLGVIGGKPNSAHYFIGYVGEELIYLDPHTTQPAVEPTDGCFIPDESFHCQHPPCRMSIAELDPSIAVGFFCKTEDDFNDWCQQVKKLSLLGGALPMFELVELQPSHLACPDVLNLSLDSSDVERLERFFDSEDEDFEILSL
GRIN3A LBD mod – binders of NR3A ligand-binding domain, primary screen, biophysical, differential scanning fluorimetry, uHTS. NR3A LBD differential scanning fluorimetry, Tm shift; 0% = protein alone, 100% = glycine-bound protein. Tm shift relative to glycine control, % at 25 µM. 340,000 tested, 2.5% active;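 active = melting temperature shift of at least 10% of the positive control shift, at one fixed dose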
Starred values were filed as active, the others as inactive; nt = no result given. Compounds with a hit are over-represented: about 3.6% of the library has one in this group of screens.

SMILES	SENP1 inh	NadD block	UCH37 DUB inh	ATG4B inh	GRIN3A LBD mod
Cc1ccc(NC(=O)Cn2nnc(C(=O)NCc3ccccc3)c2N)cc1C	1.5	-2.3	6.4	-7.4	25.6*
O=C(CN1CCCC1)N1c2ccccc2Sc2ccc(C(F)(F)F)cc21	1.0	-3.9	3.4	-3.1	-6.7
COC(=O)c1ccc(CN(c2ccccn2)S(=O)(=O)c2ccccc2)cc1	-0.8	-3.4	-15.9	-7.0	0.7
O=C(CC(=O)NN=Cc1ccccc1)NCc1ccccc1	nt	nt	3.6	nt	nt
CCCCNc1nc2c(S(=O)(=O)c3ccccc3)nnn2c2ccccc12	2.4	1.5	-42.7	-3.6	15.3*
COc1ccc(NC(=O)CSc2c3c(nc4cc(Cl)ccc24)CCCC3)cc1OC	-0.2	4.8	10.8	0.4	14.0*
N=C1/C(=C/c2ccc(-c3cccc(C(=O)O)c3)o2)C(=O)N=C2SC(CC(=O)N3CCOCC3)=NN12	-43.3	6.5	23.9*	21.6	-0.7
O=C(COC(=O)/C=C/c1ccc(Cl)cc1)NCCC1=CCCCC1	0.6	-9.0	3.4	-0.1	0.4
O=C(O)CC(C(=O)O)N1C(=O)/C(=C/C=C/c2ccco2)SC1=S (stereo not drawn)	41.5*	-2.0	21.1*	31.0	-0.9
COc1ccc(CN2CC(COCc3ccccc3)Oc3ccccc3S2(=O)=O)cc1 (stereo not drawn)	2.1	-2.2	4.5	nt	1.2
Oc1cc2c(cc1O)[C@H]1c3ccc(O)c(O)c3OC[C@@]1(O)C2	-7.0	12.2	nt	2.0	1.4
O=C(COC(=O)/C=C/c1cccc(Cl)c1)NCCC1=CCCCC1	-1.8	1.5	0.7	3.4	17.5*
Clc1ccccc1-c1nc(-c2ccccc2)n[nH]1	0.3	-0.1	4.6	-1.8	-0.6
CCc1ccc(C2NC(=S)NC3=C2C(=O)CC(C)(C)C3)cc1 (stereo not drawn)	-50.9	1.2	-7.2	-0.2	21.3*
O=C(NN=Cc1ccco1)c1cc(-c2ccncc2)nc2ccccc12	nt	nt	8.4	nt	nt
O=C(Nc1nc2ccccc2s1)Nc1ccc(F)cc1F	2.3	-3.8	1.2	1.7	-2.6
CC1CCCCN1S(=O)(=O)c1ccc(C(=O)Nc2ccccc2-c2nc3ccccc3[nH]2)cc1 (stereo not drawn)	2.4	28.7	-35.4	-10.5	30.2*
Cc1ccc(S(=O)(=O)N(C)Cc2ccc(C(=O)NN=C3CC(=O)CC(C)(C)C3)cc2)cc1	nt	nt	4.1	nt	nt
Oc1ccc(/C=N/N2CCN(C3c4ccccc4-c4ccccc43)CC2)c(O)c1	0.8	10.7	nt	6.7	11.0*
COc1ccc(C2OCC(C)(C)CO2)cc1OC	0.6	-3.7	2.4	-0.9	-3.0
Cc1ccc(-n2nc3c(c2NC(=O)c2ccc(S(=O)(=O)N4CCOCC4)cc2)CSC3)c(C)c1	1.0	33.6*	3.4	30.7	4.8
Cc1ccc(CSc2ccc(-c3cccs3)nn2)cc1	0.1	3.5	4.2	6.2	14.1*
CC(C)NC(=O)c1sc(=S)n2c1[nH]c(=O)c1ccc(C(=O)NCCc3ccc(Cl)cc3)cc12	48.7*	23.3	7.7	5.4	-4.7
CC(=O)Nc1ccc(Nc2ncnc3c2cnn3-c2ccccc2)cc1	-1.6	1.7	-88.5	-18.2	18.7*
Cc1cccc(COc2ccc(/C=N/NC(=O)c3nnn(-c4nonc4N)c3COc3ccc(F)cc3)cc2)c1	3.5	18.7	nt	-7.1	25.2*
SMILES	SENP1 inh	NadD block	UCH37 DUB inh	ATG4B inh	GRIN3A LBD mod
CCOC(=O)c1ccc(NC(=NS(=O)(=O)c2ccccc2C)c2ccccc2)cc1	nt	nt	0.5	nt	nt
COC(=O)c1cnn(-c2ccccc2)c1C=NNC(=S)Nc1ccc(Cl)cc1	nt	nt	8.5	nt	nt
CCC(=O)Nc1ccc(C(=O)N/N=C/c2cc(Br)c(OC)cc2OC)cc1	1.0	1.3	nt	-6.4	23.7*
COc1ccc(-c2nnc3ccc(SCC(=O)Nc4nc5ccc(C)cc5s4)nn23)cc1OC	0.2	-13.2	-12.0	-32.1	13.9*
CC(=O)c1cccc(NC(=O)Nc2cnn(Cc3ccc(Cl)cc3Cl)c2)c1	0.2	0.2	4.3	14.5	14.1*
Cn1nnnc1Sc1ncnc2scc(-c3ccc(Cl)cc3)c12	1.5	2.0	nt	-2.6	-0.5
Cc1ccc(Nc2ncnc(Cl)c2N)cc1	1.2	3.8	3.3	-12.1	12.6*
COC(=O)c1ccccc1NC(=O)CSc1nnc(C(CO)NC(=O)c2ccccc2Cl)n1C (stereo not drawn)	1.4	-2.4	1.5	-9.1	-1.3
O=C(Nc1ccc(-c2cn3ccsc3n2)cc1)C1COc2ccccc2O1 (stereo not drawn)	-1.1	9.0	0.7	1.9	24.1*
CC(=O)Nc1ccc(NC(=O)c2cc(-c3ccc(C)c(C)c3O)n[nH]2)cc1	0.4	-0.8	0.4	2.8	39.0*
Cn1nnnc1Sc1ncnc2scc(-c3ccc([N+](=O)[O-])cc3)c12	0.8	-2.1	2.1	-0.8	13.5*
CN(C)c1ccc(C=Nn2c(-c3ccccc3Br)n[nH]c2=S)cc1	nt	nt	1.0	nt	nt
Cc1ccc(C)c(S(=O)(=O)/N=C2\C=C(NS(=O)(=O)c3ccccc3)C(=O)c3ccccc32)c1	1.0	29.1*	nt	-4.3	-3.0
CCN(CC)S(=O)(=O)c1ccc(C(=O)Nc2cc3oc4ccccc4c3cc2OC)cc1	-11.8	3.5	-66.1	0.5	11.0*
CCOc1cccc(-c2c(C(=O)NN=C(C)c3cccs3)nnn2-c2nonc2N)c1	nt	nt	3.6	nt	nt
CCCCOc1ccc2c(c1)C(=O)c1cc(O)ccc1-2	0.6	0.7	6.2	6.1	34.1*
CCn1c(Cl)c(C=O)sc1=NS(=O)(=O)c1ccccc1	nt	nt	3.3	nt	nt
COc1cccc(-n2c(SCC(=O)Nc3cc(C)on3)nc3c([nH]c4ccccc43)c2=O)c1	1.4	0.3	6.9	10.2	-2.1
O=S(=O)(c1cccc(-c2nc3n(n2)Cc2ccccc2-3)c1)N1CCCC1	1.0	2.7	3.0	7.5	13.0*
O=C(Nc1cccc(-c2cn3ccccc3n2)c1)c1cnccn1	2.6	3.3	4.2	-7.0	1.0
COC(=O)c1ccc(CON=Cc2cccc([N+](=O)[O-])c2)cc1	nt	nt	3.8	nt	nt
CC(=O)Nc1ccc2nc(NC(=O)COc3cccc(C)c3)sc2c1	3.1	-11.4	3.1	-15.6	11.0*
COc1cc(C)c(CNc2cc(C)cc(C)c2)cc1C	-2.6	1.0	4.5	-5.9	20.4*
O=S(=O)(O)c1cc(O)c2c(O)c(N=Nc3cc(Cl)ccc3O)c(S(=O)(=O)O)cc2c1	-0.7	-0.8	34.0*	6.3	-12.2
Cc1ccc(/C=C2\SC(=S)N(CCC(=O)NNC(=O)c3cccc(O)c3)C2=O)cc1	1.4	26.2	7.6	-5.3	23.7*
